SENP1 inh – human SENP1 catalytic domain inhibitors, primary screen, biochemical, FRET, uHTS; Sentrin-specific protease 1 (Homo sapiens), Q9P0U3; recombinant SENP1 catalytic domain, CyPet-SUMO1-YPet FRET cleavage; inhibition, % at 10 µM; hit rate 0.21% among 360,000;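 active = inhibition at least 30% at 10 µM, raw YFP signal under a set limit, fluorescence ratio 0.5 to 1.5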;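 also: 0% = enzyme with DMSO and 100% = no enzyme wells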
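material = recombinant human SENP1 catalytic domain, His6-tagged | quantity = 20 pM enzyme | reagent = 25 nM SUMO1 FRET substrate | compound dosing = 10 µM single point, 0.5% DMSO | timing = 50 min enzyme reaction, room temperature, light-protected | detection = FRET, CFP and YFP emission | control set = no-enzyme low, enzyme-DMSO high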
ADAM17 inh – ADAM17 inhibitors, primary screen, biochemical, QFRET. Disintegrin and metalloproteinase domain-containing protein 17 (Homo sapiens), P78536. recombinant ADAM17, EDANS/DABCYL FRET peptide cleavage. inhibition, % at 6.95 µM. hit rate 0.83% among 370,000. AID 720648, 2013;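 active = inhibition above the mean of compounds lying between control limits plus 3 SD, set per campaign, cut at about 8.5% in these data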;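 also: 0% = DMSO-only wells as the low control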
Target sequence (P78536 215-824 limits assumed): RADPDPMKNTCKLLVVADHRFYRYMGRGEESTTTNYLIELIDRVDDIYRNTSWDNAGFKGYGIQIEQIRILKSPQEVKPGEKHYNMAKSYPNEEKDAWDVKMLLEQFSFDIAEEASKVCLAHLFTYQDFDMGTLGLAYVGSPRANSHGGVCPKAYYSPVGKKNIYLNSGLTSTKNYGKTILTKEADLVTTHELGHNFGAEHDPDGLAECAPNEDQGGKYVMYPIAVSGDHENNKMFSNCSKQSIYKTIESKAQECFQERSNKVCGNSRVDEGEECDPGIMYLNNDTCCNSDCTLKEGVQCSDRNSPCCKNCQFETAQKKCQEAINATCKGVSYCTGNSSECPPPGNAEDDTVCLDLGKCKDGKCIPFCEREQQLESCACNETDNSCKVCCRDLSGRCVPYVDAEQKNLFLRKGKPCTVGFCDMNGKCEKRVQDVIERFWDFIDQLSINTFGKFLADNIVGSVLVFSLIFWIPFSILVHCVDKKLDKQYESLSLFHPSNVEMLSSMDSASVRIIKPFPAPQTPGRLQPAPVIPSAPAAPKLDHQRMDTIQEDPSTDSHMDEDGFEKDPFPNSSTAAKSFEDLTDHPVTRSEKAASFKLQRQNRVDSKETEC
ADAM10 inh – human ADAM10 inhibitors, primary screen, biochemical, QFRET, HTS; Disintegrin and metalloproteinase domain-containing protein 10 (Homo sapiens), O14672; recombinant ADAM10, EDANS/DABCYL FRET peptide cleavage, 3 h; inhibition, % at 7 µM; hit rate 0.62% among 370,000;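 active = inhibition above a per-campaign cutoff equal to the mean of compounds falling between control-based bounds plus 3 SD, cut at about 20% in these data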;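 also: 0% = DMSO wells while the 100% control is not disclosed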
FAS TE block – FAS thioesterase domain inhibitors, primary screen, biochemical, fluorescence intensity, uHTS. inhibition, % at 15 µM. hit rate 0.67% among 360,000. AID 602261, 2012. recombinant FAS-TE, OMFH fluorogenic substrate, fluorescence endpoint. Fatty acid synthase (Homo sapiens), P49327;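 active = compounds whose normalised, plate-corrected inhibition of enzyme fluorescence in the single-dose primary screen is 50% or more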;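 also: 0% = DMSO with enzyme and 100% = substrate without enzyme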
SENP1 inh conf – human SENP1 catalytic domain inhibitors, confirmation, biochemical, FRET endpoint, single concentration | shares compounds with SENP1 inh | inhibition, % at 10 µM | hit rate 34% among 520 | AID 651678, 2012 | recombinant SENP1, CyPet-SUMO1-YPet FRET cleavage; in the data active = inhibition mostly above about 35%, no sharp cut-off; inactive = mostly below about 32%;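 also: 0% = enzyme with DMSO and 100% = no enzyme control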
SENP1 kin conf – human SENP1 catalytic domain inhibitors, confirmation, biochemical, kinetic FRET, single concentration; shares compounds with SENP1 inh; inhibition, % at 10 µM; recombinant SENP1, CyPet-SUMO1-YPet FRET kinetic cleavage; hit rate 26% among 520; in the data active = inhibition mostly above about 32%, no sharp cut-off; inactive = mostly below about 29%;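 also: 0% = DMSO with enzyme and 100% = no enzyme substrate only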
ADAM10 confirm – human ADAM10 inhibitors, confirmation, biochemical, QFRET, triplicate | ADAM10 QFRET peptide cleavage, EDANS fluorescence | inhibition, % at 6.95 µM | AID 743208, 2013 | hit rate 1% among 2,100 | shares compounds with ADAM10 inh;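 active = inhibition above about 20% chosen separately for each screening run, limit read from the data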;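 also: 0% = DMSO wells and 100% = marimastat wells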
ADAM17 counter – ADAM17 inhibitors, counter-screen for ADAM10 exosite inhibitor project, biochemical, QFRET, high throughput. inhibition, % at 6.95 µM. ADAM17 QFRET peptide cleavage, EDANS fluorescence. AID 743214, 2013. hit rate 0.5% among 2,100. shares compounds with ADAM10 inh;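 active = mean triplicate inhibition above the solvent-only control wells' mean plus 3 SD, cut at about 12% in these data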;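 also: 0% = DMSO wells and 100% = marimastat wells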
ADAM10 counter – ADAM10 inhibitors, counter-screen for ADAM17 exosite inhibitor project, biochemical, FRET, human ADAM10 | shares compounds with ADAM17 inh | recombinant ADAM10, EDANS/DABCYL FRET peptide cleavage, 3 h | inhibition, % at 6.95 µM | hit rate 47% among 2,900 | AID 743256, 2014;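 active = mean inhibition over the triplicate runs exceeds the activity threshold set in the earlier primary screen, cut at about 20% in these data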;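 also: 0% = DMSO wells and 100% = marimastat wells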
ADAM17 confirm – ADAM17 inhibitors, hit retest, confirmation, biochemical, QFRET peptide cleavage; shares compounds with ADAM17 inh; recombinant ADAM17, EDANS/DABCYL QFRET peptide cleavage; inhibition, % at 6.95 µM; hit rate 65% among 2,900;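 active = mean inhibition across replicates above the hit cutoff set in the primary screen, cut at about 8.5% in these data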;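 also: 0% = DMSO wells and 100% = marimastat wells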
* marks the source's active call; other numbers are inactive results; i = inactive; · = no result shown. In the library only some 1.9% were active in any assay of this set; here they are far more common.

SMILES	SENP1 inh	ADAM17 inh	ADAM10 inh	FAS TE block	ADAM10 confirm	ADAM17 counter	others
OC(c1ccccc1)(c1nc(-c2ccc3ccccc3c2)cs1)C(F)(F)F (configuration not stated)	1	8	7	34	·	·
COc1ccc(-c2ccc3c(n2)CCCN3Cc2ccccc2C(F)(F)F)cc1	·	-333	i	·	·	·
COc1ccc(S[C@]2(C(=O)N3CCCC3)CC(=O)N(C(=O)c3ccccc3)[C@@H]2c2ccc(OC)cc2)cc1	·	6	5	·	·	·
O=C1NC(Cc2ccc(O)cc2)c2nc3ccc(Br)cc3c(=O)n2-c2cc3ccccc3cc21 (configuration not stated)	-2	2	9	18	·	·
Cc1ccc(NC(=O)C2CCN(S(=O)(=O)c3ccc4c(c3)NC(=O)C(C)S4)CC2)cc1Cl (configuration not stated)	2	9.4*	24*	23	6	3	ADAM10 counter=47*;ADAM17 confirm=24*
Cc1[nH]c2ccccc2c1CC(=O)Nc1ccc(Nc2cccnc2)c(-c2ccc(Cl)c(Cl)c2)c1	·	-4	-19	·	·	·
COc1ccc(N=NC2=C(O)CC(C)(C)CC2=O)cc1	15	7	12	-4	·	·
O=C(COC(=O)c1cccc(S(=O)(=O)N2CCOCC2)c1)Nc1nc(-c2ccccc2Cl)cs1	1	16*	37*	29	10	4	ADAM10 counter=35*;ADAM17 confirm=17*
CCCCNC(=O)C[C@H]1C[C@@]2(C(=O)OC)C(=C[C@H](C3CCCC3)O[C@@H]2C)N(CCc2ccc(OC)c(OC)c2)C1=O	·	1	-5	·	·	·
OC(c1ccc(F)c(F)c1)c1nc(-c2cccc(C(F)(F)F)c2)cs1 (configuration not stated)	0	9.4*	26*	34	4	2	ADAM10 counter=18;ADAM17 confirm=14*
O=C(NC1CCCCN(Cc2ccc(Cl)cc2)C1=O)C(c1ccccc1)c1ccccc1 (configuration not stated)	·	4	22*	·	6	4
O=C(c1ccc2ncsc2c1)N1CCN(c2ccccc2Cl)CC1	1	-5	-4	7	·	·
O=c1[nH][nH]c(-c2ccccc2)c1C=Nc1ccccc1	2	1	-5	-8	·	·
COc1ccc(C(=S)N2CCCCCC2)cc1	-4	-2	2	-4	·	·
O=c1c2ccccc2n(Cc2ccno2)n1[C@@H](Cc1ccccc1)Cn1cc(C2CCCC2)nn1	·	-103	-350	·	·	·
[C-]#[N+][C@]12C(=O)[C@H](C=C(Cl)[C@@]1(C)C=C)C(C)(C)[C@H]1C(=O)N(C)c3cccc2c31	·	0	2	·	·	·
COc1ccc(-c2cn[nH]c2-c2ccc(OCc3ccccc3)cc2O)cc1OC	1	9.7*	33*	-9	11	3	ADAM10 counter=34*;ADAM17 confirm=16*
CS(=O)(=O)N(CC(=O)Nc1ccccc1Sc1ccccc1)c1cccc(Br)c1	2	11*	25*	26	12	4
FC(F)Sc1ccc(NC(=S)NC2CCCCC2)cc1	2	14*	25*	16	4	1	ADAM10 counter=15;ADAM17 confirm=11*
Cc1ccc(S(=O)(=O)N(CC(=O)N=Nc2c(O)[nH]c3ccccc23)c2ccc(C)c(C)c2)cc1	2	8.9*	23*	17	8	3	ADAM10 counter=26*;ADAM17 confirm=18*
COC(=O)[C@]12C[C@H](CC(=O)NCc3cccc(C(F)(F)F)c3)C(=O)N(Cc3cccc4ccccc34)C1=C[C@H](C(C)(C)C)O[C@@H]2C	·	6	15	·	·	·
COc1ccc(OC)c(-n2c(-c3cc(-c4ccc(F)cc4)n[nH]3)n[nH]c2=S)c1	4	9.3*	20*	-6	1	1	ADAM10 counter=0;ADAM17 confirm=3
O=C(CN1CCN(c2ncc(C(F)(F)F)cc2Cl)CC1)N1CCN(c2ncc(C(F)(F)F)cc2Cl)CC1	-3	-2	4	18	·	·
OC(c1ccccc1)(c1nc(-c2ccc3c(c2)OCO3)cs1)C(F)(F)F (configuration not stated)	1	9.2*	23*	34	13	4	ADAM10 counter=25*;ADAM17 confirm=14*
C[C@@H](/C=C/C(=O)OC(C)(C)C)Sc1ccc(C(C)(C)C)cc1	·	-2	0	·	·	·
SMILES	SENP1 inh	ADAM17 inh	ADAM10 inh	FAS TE block	ADAM10 confirm	ADAM17 counter	others
Cc1cccc(NC(=O)c2ccc(NS(=O)(=O)c3cccc4cccnc34)cc2)c1	2	13*	24*	23	4	1	ADAM10 counter=24*;ADAM17 confirm=15*
Cc1ccccc1S(=O)(=O)Cc1ccc(C(=O)N2CCN(c3cccc(C)c3C)CC2)o1	-7	9.0*	22*	18	5	1	ADAM10 counter=18;ADAM17 confirm=12*
COc1ccc([C@H]2CC(=O)C=C(c3ccc(O)cc3)C2)cc1OC	-18	-3	-8	-4	·	·
COc1ccccc1NS(=O)(=O)c1cc(NC(=O)c2cc(F)c(F)c(F)c2F)ccc1N1CCOCC1	0	8.8*	22*	39	11	3	ADAM10 counter=43*;ADAM17 confirm=28*
O=C(OC(c1ccc(NS(=O)(=O)c2ccccc2)cc1)(C(F)(F)F)C(F)(F)F)c1ccccc1	3	13*	32*	37	4	2	ADAM10 counter=36*;ADAM17 confirm=18*
Cc1ccc(-c2csc(N3CCC(NS(=O)(=O)c4ccc5c(c4)OCCO5)CC3)n2)cc1	2	13*	24*	23	10	3	ADAM10 counter=20*;ADAM17 confirm=15*
CC(C)(C)C1CCc2nc(NC(=O)Cc3cn4ccsc4n3)sc2C1 (configuration not stated)	-5	20*	23*	16	3	2	ADAM10 counter=21*;ADAM17 confirm=9.7*
CC(C)C[C@H]1COc2cc(N3CCSCC3)ccc2S(=O)(=O)N1C	·	-2	0	·	·	·
CC(CCN1CCC(C(O)(c2ccccc2)c2ccccc2)CC1)Oc1cccc(C(F)(F)F)c1 (configuration not stated)	·	6	9	·	·	·
C=CCc1c(C)nc(-c2ccccc2)nc1Nc1ccccc1O	47*	10*	15	17	·	·	SENP1 inh conf=15;SENP1 kin conf=11;ADAM10 counter=29*;ADAM17 confirm=17*
CN(c1ccc(C(=O)NCCSCc2ccc(Cl)cc2)cc1)S(=O)(=O)c1ccccc1	2	18*	28*	-10	6	2	ADAM10 counter=36*;ADAM17 confirm=15*

From PubChem
